Hits are enriched below; roughly 2% of the tested compounds scored in any of these assays.
MC4R antag cAMP = MC4R antagonists of cAMP signaling, primary screen, cell-based, TR-FRET, antagonist arm of biased-ligand search; actives 0.48% (n = 360,000); Melanocortin receptor 4 (Homo sapiens), P32245; inhibition, % at 6.5 µM; MC4R-expressing cells, MTII-stimulated cAMP, LANCE TR-FRET; AID 540295, 2011;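 active = inhibition above its plate's cutoff, the mean of tested wells on that plate plus 3 SD, cut at about 29% in these data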;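 note: 0% = Melanotan II alone and 100% = Melanotan II plus saturating MCL0020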
Target sequence (P32245 whole entry, looked up): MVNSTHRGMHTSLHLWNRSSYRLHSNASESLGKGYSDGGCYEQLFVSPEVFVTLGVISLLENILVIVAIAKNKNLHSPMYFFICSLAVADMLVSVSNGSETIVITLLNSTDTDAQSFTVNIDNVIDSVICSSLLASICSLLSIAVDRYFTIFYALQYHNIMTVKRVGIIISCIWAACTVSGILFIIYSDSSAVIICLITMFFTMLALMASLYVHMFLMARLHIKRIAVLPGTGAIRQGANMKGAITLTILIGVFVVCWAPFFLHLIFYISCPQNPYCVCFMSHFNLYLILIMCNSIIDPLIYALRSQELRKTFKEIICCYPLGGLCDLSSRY
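System: U2OS-MC4R stable cell line; Technique: Eu-cAMP/anti-cAMP TR-FRET, emission 671 nm; Repeats: single well per compound; Also added: Melanotan II; Dosing: one concentration, 6.5 µM nominal; Schedule: 30-min compound, 1-h challenge, 1-h detection, room temperature.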
MC4R barr agon = MC4R agonists recruiting beta-arrestin, primary screen, cell-based, luminescence, agonist arm of biased-ligand search; U2OS MC4R beta-arrestin complementation; percent of melanotan II response, DMSO zero; activation, % at 8.9 µM; actives 0.98% (n = 360,000);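 active = activation above a per-plate cutoff, the mean activation of sample wells on that plate plus 3 SD, cut at about 8% in these data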
UPR XBP1 act = activators of adaptive XBP1 UPR arm, primary screen, cell-based, CHO-XBP1 luciferase reporter, luminescence, uHTS | IRE1-XBP1 UPR activation; percent of tunicamycin response, DMSO as zero | activation, % at 20 µM | actives 0.33% (n = 330,000);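 active = versus positive control, 20 µM dose yields 30% or more activation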;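 note: 100% = tunicamycin at 10 µg/mL and 0% = DMSO only wells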
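Assay system: IRE1-XBP1 luciferase reporter CHO line. Input: 1000 cells/well. Buffer or medium: F12 with 10% serum. Doses: 20 µM, 1% DMSO. Times: overnight seeding at 37 °C, 6 h compound treatment at 37 °C. Technique: Steady-Glo luciferase glow luminescence, 10 min after reagent addition.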
A1 inh = caspase 3/7 activation in MEF A1-2A-BIM cells, primary screen, A1 inhibitor project, cell-based, luminescence, HTS. Caspase-Glo 3/7 luminescence, 3 h; percent of clofoctol response, vehicle zero. caspase activation, % (test concentration not listed). actives 0.066% (n = 330,000);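 active = over half of replicate activation scores above 10%, or exactly half above 10 with the replicate mean above 10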
UPR CHOP act = activators of apoptotic CHOP UPR arm, primary screen, cell-based, CHO-CHOP luciferase reporter, luminescence, uHTS; actives 0.34% (n = 330,000); activation, % at 10 µM; UPR activation; percent of tunicamycin response over DMSO baseline; AID 449763, 2010;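 active = at 10 µM dose, activation of 40% or more, normalized to positive control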;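 note: 100% = tunicamycin at 10 µg/mL and 0% = DMSO alone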
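Assay system: CHO-CHOP cells, stable luciferase reporter of PERK-eIF2a-CHOP signalling / Buffer or medium: F12 plus 10% serum / Compound dosing: one dose, 10 µM in 0.5% DMSO / Times: 6 h compound treatment, 37 °C / Technique: luciferase luminescence / Read-out: % reporter activation, DMSO baseline versus tunicamycin full activation / Benchmarks: tunicamycin and DMSO controls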
MC4R barr conf = MC4R beta-arrestin agonists, retest, confirmation, cell-based, luminescence, U2OS | shares compounds with MC4R barr agon | U2OS MC4R beta-arrestin recruitment; scaled DMSO 0%, Melanotan II 100% | activation, % at 8.9 µM | actives 31% (n = 2,400) | AID 602192, 2012;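 active = mean activation across replicates above the hit cutoff set in the earlier primary screen, cut at about 8% in these data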
MOR DOR agonist = agonists of MOR-DOR heterodimerization, counter-screen for MC4R biased agonist project, cell-based, luminescence. actives 5.8% (n = 2,400). activation, % at 9.2 µM. shares compounds with MC4R barr agon. AID 602194, 2012. U2OS PathHunter beta-arrestin, beta-gal luminescence; percent of deltorphin B response, DMSO zero;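 active = mean activation across replicates exceeds the hit threshold derived in the earlier primary screen, cut at about 18% in these data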;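 note: 100% = deltorphin B at 0.9 µM final and 0% = DMSO alone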
* marks the source's active call; other numbers are inactive results; . = no result shown.

SMILES | MC4R antag cAMP | MC4R barr agon | UPR XBP1 act | A1 inh | UPR CHOP act | MC4R barr conf | MOR DOR agonist
Cn1cc(Br)c(C(=O)N/N=C/c2cccc(OC3CSC3)c2)n1 | 4 | -2 | -1 | -1 | 8 | . | .
C=CCc1cccc(/C=N/NC(=O)CCCNc2ccc(C)cc2)c1O | -1 | 16* | . | 1 | . | 0 | 3
COc1cc(/C=C(\C#N)c2nc3ccccc3s2)ccc1OCC(=O)Nc1ccccc1 | 3 | 49* | . | 1 | . | 30* | 10
Cc1ccc(N2C(=O)CS/C2=N\C(=S)Nc2ccccc2)cc1 | 5 | 27* | 12 | 0 | 0 | 2 | 9
COC(=O)c1ccc(C(=O)N2CCCC(C)(C(=O)NS(=O)(=O)C3CC3)C2)cc1 (centres undefined) | 1 | -1 | . | . | . | . | .
CC(C)c1ccc(/C=C/C(=O)N2CCCCCC2)cc1 | 12 | 0 | 4 | 0 | 3 | . | .
COc1ccc(-c2cnnc(N/N=C/c3ccc(OC)c(OC)c3)n2)cc1 | -5 | 13* | 1 | -1 | 1 | -3 | 5
COc1ccc(-c2cc(C(F)(F)F)nc(SCC(N)=O)n2)cc1 | -10 | 1 | -2 | 1 | -1 | . | .
Cc1cccc(NC(=O)c2cc(S(=O)(=O)N3CCc4ccccc43)cn2C)c1C | 5 | 11* | 10 | 0 | -1 | 4 | 5
COc1ccc(Nc2nc(-c3ccncc3)nc3ccccc23)cc1 | 19 | 19* | 6 | -1 | 6 | 2 | 9
CC(C)c1ccc(NC(=O)Cn2ncn3c(cc4ccccc43)c2=O)cc1 | 4 | 12* | 3 | 2 | -1 | 2 | 8
O=C(Nc1nccs1)c1ccc(COc2c(F)c(F)cc(F)c2F)cc1 | 15 | 11* | 1 | 0 | 8 | 6 | 5
COc1cc(OC)cc(-c2sc3ccc(OC)cc3c2C#CC2(N)CCCCC2)c1 | 18 | 21* | 28 | 1 | 3 | 14* | 6
COCCNC(=O)C1(C)CCCN(CCOc2ccc(Cl)cc2)C1 (centres undefined) | 3 | -1 | . | . | . | . | .
O=S(=O)(c1ccc(-c2nnc(SCc3nnc(-c4ccccc4)o3)o2)cc1)N1CCCC1 | 5 | -1 | -2 | 1 | -1 | . | .
Cc1cccc(C(=Cc2ccc([N+](=O)[O-])cc2)C(=O)O)c1 | -2 | -2 | . | . | . | . | .
Clc1ccc(-c2nnc(-c3ccc4ccccc4c3)o2)cc1 | 6 | 1 | . | . | . | . | .
COc1ccc(CC(=O)Nc2ccccc2C(F)(F)F)cc1S(=O)(=O)N1CCOCC1 | 2 | 1 | . | . | . | . | .
COc1ccc(NC(=O)Nc2nnc(-c3ccccc3SCc3ccccc3)s2)cc1 | 1 | 18* | 5 | 0 | 0 | 17* | 5
COc1ccc2[nH]c3c(c2c1)CCNC3=O | 0 | -1 | -2 | 0 | -1 | . | .
O=C(N/C(=C/c1ccc(Cl)cc1)c1nc2ccccc2[nH]1)c1ccco1 | 4 | -1 | -1 | 0 | 2 | . | .
CCN(CC)S(=O)(=O)c1ccc(Cl)c(NC(=O)COc2ccc(OC)cc2)c1 | -11 | 31* | 4 | 1 | 1 | 17* | 26*
O=S1(=O)C[C@@H](N2CCC(Cc3ccccc3)CC2)[C@H](COCc2ccccc2)N1 | 9 | 5 | . | . | . | . | .
